Measured values collected from several papers.
Lines come from different studies, so protocols differ.
Target: Dual specificity mitogen-activated protein kinase kinase 3 (MAP2K3, Homo sapiens, UniProt P46734)
One construct used (P46734 1-347): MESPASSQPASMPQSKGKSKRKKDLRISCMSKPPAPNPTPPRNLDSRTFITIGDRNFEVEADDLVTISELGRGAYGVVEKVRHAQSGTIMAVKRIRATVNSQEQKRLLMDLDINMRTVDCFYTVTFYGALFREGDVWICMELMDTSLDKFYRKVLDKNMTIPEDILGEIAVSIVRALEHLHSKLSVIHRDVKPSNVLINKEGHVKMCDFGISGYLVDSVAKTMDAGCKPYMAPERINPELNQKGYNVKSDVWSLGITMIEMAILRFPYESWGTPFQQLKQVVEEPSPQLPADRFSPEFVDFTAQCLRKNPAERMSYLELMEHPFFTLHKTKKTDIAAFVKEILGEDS

SMILES	observed	technique	concentration	remaining binding [%]
CN(CCCC(F)(F)F)c1nccc(-c2cnn3ncccc23)n1	binding		1 µM	99
FC(F)(F)c1ccc2c(c1)nc(-c1cccnc1)n2C1CC1	cell-free assay	competition with immobilised ligand	1 µM	100
c1cncc(-c2cccc(Nc3nccc(NC4CCCCC4)n3)c2)c1	binding	competition with immobilised ligand	10 µM	32
O=C(NCC1CCOCC1)c1n[nH]cc1NC(=O)c1c(F)cccc1F	binding	competition with immobilised ligand	1 µM	64
F[C@@H]1CCN(c2nccc(-c3cnn4ncccc34)n2)C1	binding		1 µM	83
O=C(c1ccc(Nc2ncc(Cl)c(-c3ccc(Cl)s3)n2)cc1)N1CCC(N2CCCC2)CC1	binding	competition with immobilised ligand	1 µM	15
c1ccc(N2CCN(Cc3nc4ccccc4[nH]3)CC2)nc1	binding	competition with immobilised ligand	1 µM	96
CC1CCCN1c1nccc(-c2cnn3ncccc23)n1 (stereo not shown)	binding		1 µM	84
CO[C@@H](C)c1c(Nc2ccc([C@H](N(C)C(=O)C3CCS(=O)(=O)CC3)C(F)(F)F)cc2)cnc2cc(Cl)nn12	cell-free assay	competition with immobilised ligand	1 µM	93
O=C(NCCCN1CCOCC1)c1ccc(Nc2ncc(Cl)c(-c3ccc(Cl)s3)n2)cc1	binding	competition with immobilised ligand	1 µM	51
CC1=C(C#N)[C@@H](c2ccc3[nH]nc(C)c3c2)C(C#N)=C(c2ccc(Cl)cc2)N1	cell-free assay	competition with immobilised ligand	1 µM	53.5
C[C@@H](c1ccc(-n2cnc3c(N)ncnc32)cc1)N1CCc2nn(C)c(Cc3ccccc3)c2C1=O	binding	competition with immobilised ligand	0.1 µM	63
CN(C)c1nccc(-c2cnn3ncccc23)n1	binding		1 µM	51
Cc1cnc(Nc2ccc(C(=O)N3CCC(N4CCCC4)CC3)cc2)nc1-c1cc2ccccc2s1	binding	competition with immobilised ligand	1 µM	42
COc1cnc(Nc2cccc(S(N)(=O)=O)c2)nc1N1CCN(c2ccccc2)CC1	binding	competition with immobilised ligand	1 µM	79
C=CC(=O)N1CCC(C(=O)NCC(=O)N2CCN(c3nc(-c4cnc(N)nc4C(F)F)nc(N4CCOCC4)n3)CC2)CC1	binding	competition with immobilised ligand	1 µM	59
N[C@@H]1CCN(c2nccc(-c3cnn4ncccc34)n2)C1	binding		1 µM	59
Cn1nc(C(F)(F)F)cc1-c1cnc(N2CCc3cc(S(=O)(=O)Nc4c(F)cc(Cl)cc4F)cc(N4CCCC4=O)c32)nc1	cell-free assay	competition with immobilised ligand	1 µM	82
Nc1ncc2c(n1)-c1c([nH]c3ccc(C#CC4CC4)cc13)CCCC2	binding	competition with immobilised ligand	1 µM	93
c1cnn2ncc(-c3ccnc(N4CCC45COC5)n3)c2c1	binding		1 µM	31
Nc1cnc(N2CCc3cc(S(=O)(=O)Nc4c(F)cc(Cl)cc4F)cc(N4CCCC4=O)c32)nc1	cell-free assay	competition with immobilised ligand	1 µM	100
COc1ncc2cc3ccccc3nc2c1C#N	cell-free assay	competition with immobilised ligand	5 µM	74
